# Article PMC8463264 (Acta Pharmaceutica Sinica. B, 2020)
# Where no end group is shown, it is not given here.
# Key:
# [1] = test system: mice; assay: Observation of visible or behavioral adverse effects in mice; assay type: in vivo, mouse; settings: administered topically onto the ears or intranasally into lungs of mice
# [2] = test system: CXCR4-tropic HIV-1; assay: X4-HIV-1 inhibition assay in TZM-bl reporter cells; assay type: cell-based; settings: for fold increase of antiviral (anti-HIV-1) activity over WSC02: ratio of IC50 values vs WSC02
# [3] = test system: CXCL12-induced intracellular Ca^2+ mobilization in BCR-ABL expressing murine pro/pre B cells; assay: CXCL12-induced Ca2+ mobilization assay; assay type: cell-based, mouse
# [4] = test system: immune cell infiltration into BAL of BALB/c mice; assay: Mouse model of allergic airway hypereosinophilia; assay type: in vivo; settings: for effect on influx of macrophages into BAL: OVA-challenged mice
# [5] = test system: MC903-induced skin inflammation of ears of BALB/c mice; assay: Mouse model of atopic dermatitis; assay type: in vivo
# [6] = cited from earlier work
# [7] = target: CXCR4 (Homo sapiens, UniProt P61073); assay: CXCR4 12G5 antibody competition assay on SupT1 cells; assay type: binding
# CXCR4, sequence (P61073 whole entry): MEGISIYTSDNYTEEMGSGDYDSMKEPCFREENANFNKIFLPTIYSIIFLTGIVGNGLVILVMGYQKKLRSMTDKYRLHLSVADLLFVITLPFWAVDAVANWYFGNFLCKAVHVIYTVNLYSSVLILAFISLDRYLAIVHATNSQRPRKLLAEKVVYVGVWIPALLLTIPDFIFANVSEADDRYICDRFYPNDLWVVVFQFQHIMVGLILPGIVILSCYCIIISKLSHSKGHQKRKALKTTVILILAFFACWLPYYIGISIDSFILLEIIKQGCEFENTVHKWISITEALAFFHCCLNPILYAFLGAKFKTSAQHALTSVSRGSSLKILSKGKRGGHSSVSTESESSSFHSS
# [8] = test system: SupT1 migration towards a CXCL12 gradient; assay: Transwell cell migration assay; assay type: cell-based
# Outline: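 SupT1 cells (0.75 × 10^5) in RPMI with 0.1% BSA go into the upper chamber of a 5 μm polycarbonate transwell, with or without compound, and settle ~15 min. The lower chamber holds buffer with or without 100 ng/mL CXCL12 plus compound. After 4 h of migration at 37 °C (5% CO2), lower-chamber cells are counted by CellTiter-Glo and normalized to CXCL12-only. Mean ± SEM, n = 3; fold values compare IC50s.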
# [9] = test system: zebrafish embryos; assay: Toxicity in zebrafish embryos; assay type: in vivo
# Outline: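 Wild-type embryos dechorionated at 24 hpf with 1 mg/mL pronase in E3, then exposed 24 h in E3 containing peptide. Two independent assays per concentration, each on 10 × 3 embryos. Controls: PBS solvent diluted in E3 matching the highest-dose amount, and pleurocidin peptide NRC-03. Scored at 48 hpf by stereomicroscope: lysis/necrosis, delay/malformations, heart edema/reduced or absent circulation.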
# [10] = 12.6 μmol/kg intranasal, 2 h before each OVA challenge, BAL on day 8, mean ± SEM
# [11] = 315 nmol/ear topically daily, day 11, mean ± SEM
# [12] = 2.5 nmol/ear every two days, day 11 (disease inducer)
# [13] = 16 μmol/kg intranasal, 2 h before each OVA challenge, BAL on day 8, mean ± SEM
# [14] = 20 nmol/ear topically daily, day 11, mean ± SEM
compound,measurement,setting,value
H-IVRWSKKVPCVS [WSC02],visible or behavioral adverse effects,[1],did not observe visible or behavioral adverse effects
H-IVRWSKKFPCVS [JM#7],fold increase of antiviral (anti-HIV-1) activity over WSC02,[2],about 2 fold
"c1cc(CN2CCCNCCNCCCNCC2)ccc1CN1CCCNCCNCCCNCC1 [AMD3100, Plerixafor]",IC50,"[2]; Human immunodeficiency virus 1, TZM-bl, read-out: IC50±SEM X4-HIV-1",12 ± 2 nM
same,effect on CXCL12-induced Ca2+ mobilization,[3]; 1 μmol/L compound,reduced Ca^2+ mobilization
same,effect on CXCL12-induced Ca2+ mobilization,[3]; 10 μmol/L compound,completely abrogated
same,inhibition of recruitment of B cells into BAL,[4]; [10],47 ± 17%
same,inhibition of recruitment of T cells into BAL,[4]; [10],47 ± 15%
same,inhibition of recruitment of eosinophils into BAL,[4]; [10],56 ± 13%
same,inhibition of recruitment of neutrophils into BAL,[4]; [10],57 ± 14%
same,inhibition of recruitment of total cells into BAL,[4]; [10],41 ± 13%
same,inhibition of MC903 induced ear thickness,[5]; [11],25 ± 7%
same,inhibition of disease score,[5]; [11],18 ± 6%
same,stability towards plasma proteases,[6],resistant to plasma proteases
"C=C1/C(=C\C=C2/CCC[C@]3(C)[C@@H]([C@H](C)/C=C/[C@@H](O)C4CC4)CC[C@@H]23)C[C@@H](O)C[C@@H]1O [MC903, calcipotriol hydrate]","disease score (0-12, Table 3)",[5]; [12],9.4 ± 0.1
same,increase of the ear thickness as compared to control,[5]; [12],3.1 ± 0.1 fold
H-LVRYTKKVPQVSTPTL [EPI-X4],IC50,[7],3240 ± 620 nM
same,effect on CXCL12-induced Ca2+ mobilization,[3]; at the tested concentrations,almost inactive
same,inhibition of recruitment of B cells into BAL,[4]; [13],54 ± 9%
same,inhibition of recruitment of T cells into BAL,[4]; [13],61 ± 8%
same,inhibition of recruitment of eosinophils into BAL,[4]; [13],76 ± 7%
same,inhibition of recruitment of neutrophils into BAL,[4]; [13],63 ± 7%
same,effect on influx of macrophages into BAL,[4]; 16 μmol/kg intranasal,not macrophages
same,visible or behavioral adverse effects,[1],did not observe visible or behavioral adverse effects
C[C@@H]1C[C@H]2[C@@H]3CCC4=CC(=O)C=C[C@]4(C)[C@@]3(F)[C@@H](O)C[C@]2(C)[C@@]1(O)C(=O)CO [dexamethasone],inhibition of MC903-induced ear thickening,[5]; [14],96 ± 2%
same,inhibition of disease score,[5]; [14],97 ± 2%
CC[C@H](C)[C@H](N)C(=O)N[C@@H](CC(C)C)C(=O)N[C@@H](CCCNC(=N)N)C(=O)N[C@@H](Cc1c[nH]c2ccccc12)C(=O)N[C@@H](CO)C(=O)N[C@@H](CCCNC(=N)N)C(=O)N[C@@H](CCCCN)C(=O)N[C@@H](CC(C)C)C(=O)N1CCC[C@H]1C(=O)N[C@@H](CS)C(=O)N[C@H](C(=O)N[C@@H](CO)C(=O)O)C(C)C [JM#21],IC50,[7],220 ± 20 nM
same,fold more active than AMD3100 in 12G5 competition,[7]; vs AMD3100,about 3 fold
same,fold more active than WSC02 in 12G5 competition,[7]; vs WSC02,~2 fold
same,fold more efficient than WSC02 in blocking migration,[8]; vs WSC02,33 fold
same,fold more efficient than EPI-X4 in blocking migration,[8]; vs wild type peptide EPI-X4,more than 1400 fold
same,"toxicity in zebrafish embryos (acute, developmental, cardiotoxicity)","[9]; exposure 24 h from 24 hpf, 3, 30 and 300 μmol/L, 60 embryos per group",not toxic
same,inhibition of recruitment of B cells into BAL,[4]; [13],71 ± 5%
same,inhibition of recruitment of T cells into BAL,[4]; [13],73 ± 13%
same,inhibition of recruitment of eosinophils into BAL,[4]; [13],80 ± 1%
same,inhibition of recruitment of neutrophils into BAL,[4]; [13],42 ± 15%
same,effect on influx of macrophages into BAL,[4]; 16 μmol/kg intranasal,not macrophages
same,inhibition of MC903-induced ear thickening,"[5]; 400 nmol/ear topically daily, day 11, mean ± SEM",88 ± 4%
same,visible or behavioral adverse effects,[1],did not observe visible or behavioral adverse effects
H-ILRWSKKVPCVS [JM#1],fold increase of antiviral (anti-HIV-1) activity over WSC02,[2],9 fold
GRRKRKWLRRIGKGVKIIGGAALDHL-NH2 [NRC-03],toxicity in zebrafish embryos (positive control),"[9]; 6 μmol/L, exposure 24 h",acutely toxic
